Experimental findings from ChEMBL document CHEMBL1136010, “Synthesis and evaluation of indenopyrazoles as cyclin-dependent kinase inhibitors. 3. Structure activity relationships at C3(1,2)” (J Med Chem, 2002) are described below.

For assay [1], the target named is cAMP-dependent protein kinase (PKA) (Homo sapiens, UniProt P22694+P17612+P22612). Nature of the assay: Inhibition of Protein kinase A (PKA). The class given is protein assay.
A further assay relates to HCT-116. In words: Inhibition of HCT116 colon carcinoma cell proliferation. The assay is classed as functional, cell-based. The following applies: Homo sapiens. An outline of the steps:
(§1)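 SRB colorimetric growth assay. Exponentially growing cells were seeded so they would undergo 3-5 doublings before reaching 85% confluence. Graded compound concentrations were added 18 h later, and cells were incubated 5 days at 37 °C in 5% CO2. Cells were fixed with cold TCA for 1 h at 4 °C, stained with 0.4% SRB in 1% acetic acid, solubilized in 10 mM Tris base, and OD read at 570 nm.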

The next assay has as its system AG1523. Nature of the assay: Effective concentration against normal human fibroblast cell line AG1523. The assay is classed as functional, cell-based. An outline of the steps:
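Normal human foreskin fibroblasts AG1523 were seeded at a density giving confluence and contact inhibition of growth. Graded compound concentrations were added 18 h later, and cells were incubated 6 days at 37 °C in 5% CO2. Death effects were scored by SRB colorimetry: cold TCA fixation, 0.4% SRB stain, Tris base solubilization, OD at 570 nm.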

Assay [2] concerns the target Cyclin-dependent kinase 1/cyclin B (Homo sapiens, UniProt P06493). Nature of the assay: Inhibition of Cyclin-dependent kinase 1-cyclin B. The class given is protein-complex assay.
The test system of another assay is PC-3. Nature of the assay: Inhibition of PC3 cell proliferation. The following applies: Homo sapiens. The class given is functional, cell-based. An outline of the steps:
as §1

Assay [3] addresses Cyclin-dependent kinase 2/cyclin E (Homo sapiens, UniProt P24941). Nature of the assay: Inhibitory concentration against Cyclin-dependent kinase 2-cyclin E. The assay is classed as protein-complex assay.
A further assay has as its system MIA PaCa-2. In words: Inhibition of MiaPaCa2 cell proliferation. The settings on record: Homo sapiens. The assay is classed as functional, cell-based. The method in brief:
as §1

The next assay concerns the target Protein kinase C (PKC). In words: Inhibition of Protein kinase C. The assay is classed as protein assay.
Assay [4] has as its target Cyclin-dependent kinase 4/cyclin D1 (Homo sapiens, UniProt P11802). In words: Inhibitory concentration against Cyclin-dependent kinase 4-cyclin D1. The class given is protein-complex assay. The method in brief: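 CDK4/cyclin D1 came from extracts of insect cells dually infected with baculovirus vectors. Reactions were started with 4 units of enzyme, run 15 min at room temperature, and stopped with EDTA. Product was captured on GSH-Sepharose and counted by scintillation.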

The subject of the next assay is B16. Nature of the assay: Inhibitory activity against B16-F1 cell line. The following applies: Mus musculus. The assay is classed as functional, cell-based.
Assay [5] has as its target Tyrosine-protein kinase ABL1 (Homo sapiens, UniProt P00519). Nature of the assay: Inhibition of c-Abl tyrosine kinase.
A further assay has as its system NCI-H460. In words: Inhibition of NCI-H460 cell proliferation. The following applies: Homo sapiens. The class given is functional, cell-based. The method in brief:
as §1

Another assay has as its system HT-29. In words: Inhibition of HT-29 cell proliferation. The following applies: Homo sapiens. The assay is classed as functional, cell-based. The method in brief:
as §1

Another assay deals with HT-1080. In words: Inhibition of HT1080 cell proliferation. The class given is functional, cell-based. The following applies: Homo sapiens. The method in brief:
as §1

Where only a bound is given, the exact number is not on record here.

Chain of Tyrosine-protein kinase ABL1 (P00519 whole entry): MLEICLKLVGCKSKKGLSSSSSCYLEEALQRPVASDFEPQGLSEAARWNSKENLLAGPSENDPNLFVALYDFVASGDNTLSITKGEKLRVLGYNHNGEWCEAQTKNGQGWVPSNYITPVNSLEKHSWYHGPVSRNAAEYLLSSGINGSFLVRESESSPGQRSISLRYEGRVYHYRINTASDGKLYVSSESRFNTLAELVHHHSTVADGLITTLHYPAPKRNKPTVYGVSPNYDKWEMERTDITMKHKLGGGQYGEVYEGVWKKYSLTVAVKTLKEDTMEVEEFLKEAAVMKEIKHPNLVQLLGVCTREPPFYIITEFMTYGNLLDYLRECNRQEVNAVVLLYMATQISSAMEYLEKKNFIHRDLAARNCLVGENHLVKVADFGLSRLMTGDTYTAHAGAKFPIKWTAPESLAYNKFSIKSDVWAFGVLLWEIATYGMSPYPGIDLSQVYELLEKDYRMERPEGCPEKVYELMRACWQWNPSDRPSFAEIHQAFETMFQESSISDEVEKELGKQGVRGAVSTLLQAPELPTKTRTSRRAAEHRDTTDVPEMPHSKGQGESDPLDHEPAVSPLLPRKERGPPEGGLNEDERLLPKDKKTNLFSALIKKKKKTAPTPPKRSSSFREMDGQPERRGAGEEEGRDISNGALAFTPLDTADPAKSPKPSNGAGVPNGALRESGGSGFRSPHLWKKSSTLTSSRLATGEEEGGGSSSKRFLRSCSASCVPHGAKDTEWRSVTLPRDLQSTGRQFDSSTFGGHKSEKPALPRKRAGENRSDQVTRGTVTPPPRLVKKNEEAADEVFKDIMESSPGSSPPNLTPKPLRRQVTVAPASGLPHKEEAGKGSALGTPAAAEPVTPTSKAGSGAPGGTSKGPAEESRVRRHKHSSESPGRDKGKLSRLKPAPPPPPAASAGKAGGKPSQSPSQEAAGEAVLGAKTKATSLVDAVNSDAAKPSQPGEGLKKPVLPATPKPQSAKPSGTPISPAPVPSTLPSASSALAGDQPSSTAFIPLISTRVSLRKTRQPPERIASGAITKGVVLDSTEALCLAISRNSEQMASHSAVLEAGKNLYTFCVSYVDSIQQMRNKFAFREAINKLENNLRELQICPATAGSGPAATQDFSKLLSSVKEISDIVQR
Chain of Cyclin-dependent kinase 4/cyclin D1 (P11802 whole entry): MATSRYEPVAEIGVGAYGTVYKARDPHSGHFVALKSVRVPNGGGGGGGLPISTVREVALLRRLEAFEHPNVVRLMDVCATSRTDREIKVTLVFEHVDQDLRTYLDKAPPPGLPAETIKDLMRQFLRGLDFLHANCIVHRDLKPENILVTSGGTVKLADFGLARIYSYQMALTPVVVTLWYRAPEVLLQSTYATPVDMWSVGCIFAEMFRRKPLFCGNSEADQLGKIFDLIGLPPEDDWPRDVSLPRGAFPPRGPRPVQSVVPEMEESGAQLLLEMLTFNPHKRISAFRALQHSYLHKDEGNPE
Chain of Cyclin-dependent kinase 4/cyclin D1 (P24385 whole entry, further chain): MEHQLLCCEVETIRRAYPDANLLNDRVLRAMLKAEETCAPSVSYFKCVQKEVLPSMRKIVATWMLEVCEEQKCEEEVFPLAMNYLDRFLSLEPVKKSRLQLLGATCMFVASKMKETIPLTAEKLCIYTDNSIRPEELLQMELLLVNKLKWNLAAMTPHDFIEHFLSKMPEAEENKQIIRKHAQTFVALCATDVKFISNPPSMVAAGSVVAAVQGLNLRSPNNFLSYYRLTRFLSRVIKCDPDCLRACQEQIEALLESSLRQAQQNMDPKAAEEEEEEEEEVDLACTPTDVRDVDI

As a reminder, the IC50 is the concentration needed to halve the response being measured. A lower IC50 goes with greater potency in that assay. Broadly, the EC50 is the concentration that produces a half-maximal response. In the case of `NC(=O)Nc1cccc2c1C(=O)c1c(-c3csc(Cl)c3)n[nH]c1-2`, the IC50 is more than 58 µM in assay [1]; 0.13 µM in the assay with HCT-116; 0.044 µM in assay [2]; 0.69 µM in the assay on PC-3; 0.013 µM in [3]; 0.26 µM with MIA PaCa-2. In addition, the IC50 is more than 58 µM on Protein kinase C (PKC); 0.057 µM in [4]; 0.2 µM with B16; more than 60 µM in assay [5]; 0.24 µM in the assay with NCI-H460; more than 2.9 µM in the assay on HT-29. This compound also displayed an IC50 in the assay with HT-1080 of 0.49 µM. The concentration for a half-maximal effect (EC50) in the assay on AG1523 is more than 29 µM.
